NadD block: blocks S. aureus nicotinate mononucleotide adenylyltransferase; purified NadD enzyme, colorimetric absorbance read-out; inhibition, % at 20 µM; 360,000 compounds, 0.78% hits; in the data active means inhibition above about 26%
Scp1 inh: inhibitors of human Scp-1 phosphatase | inhibition, % at 20 µM | Q9GZU7 | Recombinant Scp1, phosphopeptide, malachite green phosphate absorbance | 340,000 compounds, 0.88% hits;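 active means inhibition above about 50% at 20 µM, limit read from the data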
Target sequence (Q9GZU7 76-261 limits assumed): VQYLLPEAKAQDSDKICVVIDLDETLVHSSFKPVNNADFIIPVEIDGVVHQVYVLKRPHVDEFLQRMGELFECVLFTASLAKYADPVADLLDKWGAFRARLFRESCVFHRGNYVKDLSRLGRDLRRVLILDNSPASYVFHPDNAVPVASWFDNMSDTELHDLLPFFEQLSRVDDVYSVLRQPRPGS
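Test system: SCP-1 phosphatase catalytic domain, residues 76-261 | Compound dosing: One concentration, 20 µM, with 1.0% DMSO | Schedule: 45 min room-temperature reaction, 5 min colour, 30 min stabiliser | Detection: Absorbance at 630 nm | Read-out basis: % inhibition of SCP-1 phosphate liberation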
rCAG binder: molecules binding r(CAG) RNA repeats | r(CAG) RNA repeat, TO-PRO-1 dye displacement fluorescence | inhibition, % at 3 µM | 370,000 compounds, 1.3% hits;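 active means inhibition above the plate cutoff, the mean of all test compounds on that plate plus 3 SD, cut at about 35% in these data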;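 further: higher means more dye released from RNA so lower well fluorescence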
LMPTP block: LMPTP (human) inhibition | recombinant LMPTP-A, OMFP fluorogenic substrate, fluorescence intensity | inhibition, % at 20 µM | 360,000 compounds, 0.22% hits | AID 651560;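 active means compounds that cut the enzyme signal by at least half of the control window in the single-dose screen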
Target sequence (P24666 whole entry, looked up): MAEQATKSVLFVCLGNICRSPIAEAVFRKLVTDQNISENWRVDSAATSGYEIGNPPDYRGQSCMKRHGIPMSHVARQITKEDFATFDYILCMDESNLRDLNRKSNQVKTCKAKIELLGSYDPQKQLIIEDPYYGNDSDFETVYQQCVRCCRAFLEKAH
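material = LMPTP-A | quantity = 0.625 nM enzyme | reagent = OMFP substrate, 400 µM final | buffer or medium = Bis-Tris pH 6.0, DTT, detergent | detection = endpoint fluorescence intensity from OMFP dephosphorylation | dosing = single 20 µM dose | read-out basis = % inhibition relative to no-enzyme and uninhibited control wells | control set = no-enzyme and uninhibited controls | timing = 50 min at room temperature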
STEP block: inhibitors of human striatal-enriched phosphatase STEP | recombinant STEP, OMFP fluorogenic substrate, fluorescence | 360,000 compounds, 0.25% hits | inhibition, % at 20 µM | P54829;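 active means inhibition at 20 µM, scaled per plate between control wells, above about 37%, limit read from the data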
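Measure: Control-normalized % inhibition with plate pattern correction | Test system: STEP phosphatase, cell-free reaction | Medium: pH 6.0 Bis-Tris with DTT and Tween 20 | Technique: Fluorescence, 480/540 nm | Times: Reaction 20 min, ambient temperature | Doses: Single compound dose of 20 µM, 1% DMSO final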
Scp1 confirm: Scp-1 (human) inhibition, single-dose confirmed; shares compounds with Scp1 inh; recombinant SCP-1 catalytic domain, phosphate release, malachite green absorbance; inhibition, % at 20 µM; 2,500 compounds, 61% hits; AID 540281
MG interference: colorimetric interference in Scp-1 counter-screen. shares compounds with Scp1 inh. Colorimetric interference counterscreen, malachite green absorbance 630 nm. apparent inhibition (interference), % at 20 µM. 2,500 tested, under 10 active. AID 540313;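 further: compounds added after enzyme reaction finished so only phosphate colour detection is probed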
Scp-1 Tm shift: Scp-1 (human) binding by thermal shift; shares compounds with Scp1 inh; Recombinant SCP1, Sypro Orange thermal shift Tm; thermal shift relative to vanadate control, % at 40 µM; 1,500 compounds, 25% hits;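 active means substances whose mean melting-temperature shift, as a percentage of the reference inhibitor's shift, reaches about 5.3%, limit read from the data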
Large screens that a line does not name were inactive (follow-up assays come after a bar, where shown). The list is not random: actives were taken first. Their share in the collection is about 2.6%.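 How the source made its calls, unless noted: active means inhibition of at least 30% at 20 µM; inactive means the rest.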

COc1ccc(-c2noc(C3CCCN(C(=O)Nc4ccc(Cl)cc4)C3)n2)cc1 (stereo not drawn)	none (no result: NadD block, Scp1 inh, LMPTP block, STEP block)
COc1cc2nc(NC(=O)c3ccco3)sc(=O)c2cc1OC	Scp1 inh 51 | Scp1 confirm 43 | MG interference inactive | Scp-1 Tm shift inactive
CC[n+]1c(C)cc2c(sc3ccccc32)c1C	Scp1 inh 63 | Scp1 confirm inactive | MG interference inactive
O=C(N/N=C/c1cccnc1)c1cc2c(ccc3ccccc32)o1	none
COc1cc(/C=C2\C(=N)N3N=C(C)SC3=NC2=O)cc(OC)c1OCCOc1ccccc1C	none
O=C(Nc1ccccc1F)c1coc(=O)c(Br)c1	none
Cc1ccc(C=C2C(=O)c3ccccc3C2=O)o1	Scp1 inh 55 | Scp1 confirm 59 | MG interference inactive | Scp-1 Tm shift 6.2
O=C(NCc1ccc(F)cc1)c1c2c(nc3ccccc13)CCC2	Scp1 inh 52 | Scp1 confirm 60 | MG interference inactive | Scp-1 Tm shift 12
O=C(CCS(=O)(=O)c1ccc(Br)cc1)NC1CCCC1	Scp1 inh 75 (no result: rCAG binder) | Scp1 confirm 62 | MG interference inactive | Scp-1 Tm shift inactive
CC(C)CC1Nc2ccc(C(=O)NCc3ccc4c(c3)OCO4)cc2NC1=O (stereo not drawn)	none (no result: rCAG binder) | Scp1 confirm inactive | MG interference inactive
COc1ccc(NC(=O)CCNS(=O)(=O)c2cc(Br)ccc2Br)cc1S(N)(=O)=O	none | Scp1 confirm inactive | MG interference inactive
O=C(N/N=C/c1ccc2c(c1)OCO2)c1ccc2c(c1)OCO2	none
CCCCS(=O)(=O)N1CCCc2nc(-c3ccc(OC)cc3)ccc21	none (no result: NadD block, Scp1 inh, LMPTP block, STEP block)
O=C(Nc1cccc(NC(=O)c2cccs2)c1)c1ccc(Br)o1	none
O=C(Cn1c(-c2cncs2)nc2ccccc21)NCc1cccs1	none (no result: NadD block, Scp1 inh, LMPTP block, STEP block)
CCC(C)(C)n1nnnc1C(c1ccc(C)cc1)N(Cc1ccco1)Cc1cccs1 (stereo not drawn)	Scp1 inh 107 | Scp1 confirm inactive | MG interference inactive
CCOC(=O)c1oc2cc(O)ccc2c(=O)c1-c1ccccc1OC	none
Cc1ccc(NC(=O)CN2C(=O)N/C(=C/c3cc(C)n(-c4ccc(C(=O)O)cc4)c3C)C2=O)cc1	Scp1 inh 63, rCAG binder 37 | Scp1 confirm 54 | MG interference inactive | Scp-1 Tm shift inactive
O=C(CN1C(=O)C2(OCCCO2)c2ccccc21)NCc1ccc(F)cc1	none (no result: NadD block, Scp1 inh, LMPTP block, STEP block)
C#CCC1c2ccccc2CCN1CC=C (stereo not drawn)	none (no result: NadD block, Scp1 inh, LMPTP block, STEP block)
COc1cc(/C=C/c2cccc[n+]2C)ccc1OCC(=O)Nc1cccc(Cl)c1	Scp1 inh 70 | Scp1 confirm 32 | MG interference inactive | Scp-1 Tm shift inactive
O=C(c1nc2ccc(Cl)cn2c1CN1CCCC1)N1CCc2ccccc2C1	Scp1 inh 52 | Scp1 confirm 36 | MG interference inactive | Scp-1 Tm shift inactive
Cc1cccc(NC(=O)CN2C(=O)CCSc3ccccc32)c1C	none (no result: NadD block, Scp1 inh, LMPTP block, STEP block)
N#C/C(=C\c1c[nH]c2ccccc12)C(N)=O	none
CN(C)c1ccc(CNC(=O)CCS(=O)(=O)c2ccc3c(c2)n(C)c(=O)c(=O)n3C)cc1	Scp1 inh 64 (no result: rCAG binder) | Scp1 confirm inactive | MG interference inactive
Cc1cccc(NC(=O)N2CCC(N(C)CCC(C)C)CC2)c1	none (no result: NadD block, Scp1 inh, LMPTP block, STEP block)
O=C(N/N=C/c1ccncc1)c1ccc(NC(=O)c2ccc(Cl)cc2)cc1	Scp1 inh 64 | Scp1 confirm inactive | MG interference inactive

Compound activity from PubChem BioAssay.
